Hit rate of the full screen: of about 2,500 compounds, about 1,200 (48%) were called active.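 The calls were made as follows: active = mean activation above the low control average plus 3 SD, as set in the primary screen (cut at about 12% in these data); inactive = the rest.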 So high a share suggests a set chosen from earlier hits. Some of the results follow.
Each molecule was assayed against Troponin I, cardiac muscle (Homo sapiens) + Troponin T, cardiac muscle (Homo sapiens) + Troponin C, slow skeletal and cardiac muscles (Homo sapiens) (UniProt P19429+P45379+P63316) (assay: cardiac RTF calcium sensitivity activators, confirmation, biochemical, IANBD-TnC fluorescence, triplicate (AID 504383;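 also: 0% = DMSO at 0.472 mM calcium and 100% = DMSO at 2.9 mM calcium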)). Settings: IANBD-labeled cardiac RTF, Ca2+ sensitivity fluorescence; at 7.2 µM; active compounds read high; scaled from EC20 to saturating calcium; tested at EC20 calcium, 0.472 mM.
In short: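 Assay system: labelled regulated thin filaments / Timing: 15 min at 25 °C / Detection: fluorescence intensity of labelled filaments / Measure: fluorescence gain scaled between EC20 and EC100 calcium controls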

| Structure (SMILES) | activation |
| --- | --- |
| CCn1cc(/C=C/C(=O)Nc2c(C)nn(Cc3ccccc3C)c2C)cn1 | 7.35% (inactive) |
| O=c1oc2c(CN3CCCCC3)c(O)ccc2cc1-c1nc2ccccc2[nH]1 | 224% (active) |
| COC(=O)CNC(=O)COC(=O)c1cc(F)c(F)cc1Cl | 7.53% (inactive) |
| CCC(C)NC(=O)C1CC(=O)N(CCc2ccc(F)cc2)C1 (stereo not drawn) | 331% (active) |
| Cc1nn(-c2ccccc2)c(N2CCCC2)c1/C=C1\N=C(c2ccc(OC(C)C)cc2)OC1=O | 9.02% (inactive) |
| CCOC(=O)c1c(NCC(C)C)c2ccccc2[nH]c1=O | 183% (active) |
| COc1cc(C2C=C(c3cccs3)Nc3ncnn32)cc(OC)c1OC (stereo not drawn) | 12.2% (active) |
| O=C(c1ccc(Cl)cc1)n1cnc2ccccc21 | 7.26% (inactive) |
| CC(C)CCN1C(=O)c2cccc3c(N)ccc(c23)C1=O | 15.7% (active) |
| O=C1CCCC(=NNC(=O)c2cc3ccccc3cc2O)C1 | 8.36% (inactive) |
| CCC(c1nnnn1C1CCCCC1)N1CCN(C(=O)c2ccco2)CC1 (stereo not drawn) | 23.4% (active) |
| CC(=O)c1cccc(NC(=O)Cn2nc(-c3ccccc3Cl)ccc2=O)c1 | 11.2% (inactive) |
| COc1ccc(CC/C(C)=N\NC(N)=O)cc1 | 16.2% (active) |
| CCOc1ccc(Nc2nc(N)c([N+](=O)[O-])c(NCc3ccccc3)n2)cc1 | 7.49% (inactive) |
| COc1ccc(C2C(C#N)=C(N)N(c3cccnc3)C3=C2C(=O)CCC3)cc1Cn1cc([N+](=O)[O-])cn1 (stereo not drawn) | 18.5% (active) |
| Cc1ccc(-c2nc3ncccn3c2Nc2ccc3c(c2)OCCO3)o1 | 230% (active) |
| COCCN=c1scc(-c2cc(OC)c(OC)c(OC)c2)n1/N=C/c1c(C)[nH]c2ccccc12 | 72.2% (active) |
| CS(=O)(=O)c1ccc(C(=O)OCC(=O)Nc2cccnc2Cl)cc1[N+](=O)[O-] | 13.1% (active) |
| COc1ccc2[nH]c3c(c2c1)CCN1C(=O)C(CC(=O)NCCCn2ccnc2)C[C@H](C(=O)N2CCCCC2)[C@@]31C (stereo partly drawn) | 6.39% (inactive) |
| COC(=O)CCC(=O)OC1(C)C(=O)C2=CN(Cc3ccc(OC)cc3)C(c3ccc(OC)cc3)=CC2=C(Br)C1=O (stereo not drawn) | 6% (inactive) |
| S=C(NCCCN1CCOCC1)Nc1ccc(-c2nc3ccccc3[nH]2)cc1 | 17% (active) |
| Brc1ccc(-c2noc(-c3ccccn3)n2)o1 | 5.39% (inactive) |
| CCOC(=O)c1c(NC(=O)COC(=O)Cc2ccccc2[N+](=O)[O-])sc(C(=O)N(C)C)c1C | 6.12% (inactive) |
| O=C(O)CCC(=O)NNC(=O)c1ccc(-c2ccccc2)cc1 | 104% (active) |

| Structure (SMILES) | activation |
| --- | --- |
| CCC(CO)[n+]1c(C)cc(/C=C2\Sc3ccccc3N2Cc2ccccc2)cc1C (stereo not drawn) | 3.94% (inactive) |
| CC(=O)C1=C(C)N(Cc2ccccc2)C(=O)N[C@@H]1c1cccc(C(F)(F)F)c1 | 8.59% (inactive) |
| COc1ccccc1C1=NOC(Cn2c(=O)c3c(ncn3C)n(C)c2=O)C1 (stereo not drawn) | 7.68% (inactive) |
| CC(OC(=O)/C(C#N)=C/c1ccc(N(C)C)cc1)C(=O)N(C)Cc1ccccc1 (stereo not drawn) | 18.4% (active) |
| COCCN1C(=O)/C(=C/c2ccc(N3CCCC3)cc2)SC1=S | 15.2% (active) |
| O=C(NCc1ccc(OC(F)(F)F)cc1)c1cccc2c1C(=O)c1ccc(N3CCCCC3)cc1S2(=O)=O | 17.5% (active) |
| CC1CCN(S(=O)(=O)c2ccc(N=NC3=C(O)CC(C)(C)CC3=O)cc2)CC1 | 11.9% (active) |
| O=C1/C(=C\c2cc(Cl)c(O)c(Cl)c2)SC(=S)N1Cc1ccccc1 | -1.15% (inactive) |
| Cc1ccc2oc3c(SCc4nc5ccccc5[nH]4)nc(C)nc3c2c1 | 21.2% (active) |
| Cc1ccc(Cn2cc(CCC(=O)O)c3ccccc32)cc1 | 16.7% (active) |
| O=C(CSc1nncc2ccccc12)Nc1ccc(F)cc1 | 170% (active) |
| CCS(=O)(=O)N1Cc2ccccc2CC1C(=O)Nc1ccc(OC)cc1OC (stereo not drawn) | 6.84% (inactive) |
| Cc1ccc(S(=O)(=O)Nc2nc3ccccc3nc2NCc2ccco2)cc1 | 23.7% (active) |
| C[n+]1cc(C(=O)N2CCCCC2)ccc1/C=C/c1c[nH]c2ccccc12 | 8.02% (inactive) |
| Cc1ccc(C(=O)NN2C(=O)/C(=C/c3cccn3C)SC2=S)cc1 | 25.1% (active) |
| Cc1ccccc1Cn1cccc1/C=C1/C(=N)N2C=CSC2=NC1=O | 14.6% (active) |
| CCOC(=O)c1c(/N=C/c2cccc([N+](=O)[O-])c2O)sc(C)c1C | 7.57% (inactive) |
| COc1ccc(C2C(C(C)=O)=C(C)N=c3s/c(=C\c4cc(C)n(C)c4C)c(=O)n32)c(OC)c1 (stereo not drawn) | 15% (active) |
| CCCN1CC=C2C(C#N)=C(N)C(C#N)(C#N)C(c3cc(OC)ccc3OC)C2C1 (stereo not drawn) | 2.79% (inactive) |
| O=S(=O)(c1ccc(F)cc1)N1CCN(CCOc2ccccc2)CC1 | 956% (active) |
| O=C(NCc1ccccc1)c1ccc(N2CCC3(CC2)CC(c2ccccc2)=NO3)c([N+](=O)[O-])c1 | 5.88% (inactive) |
| CCC(=O)Nc1nc2c(c(=O)[nH]1)CCCC2 | 4.12% (inactive) |
| CCOc1ccc(Cn2c3ccc(OC)cc3c3nc4ccccc4nc32)cc1 | 81.5% (active) |
| Cc1ccc([N+](=O)[O-])c(OCCCN2C(=O)NC(C)(C)C2=O)c1 | 11% (inactive) |

| Structure (SMILES) | activation |
| --- | --- |
| Cc1ccccc1Nc1nnc(SCC(=O)c2cc3ccccc3o2)s1 | 6.8% (inactive) |
| Nc1nc2ccccc2n1CCOc1ccc(Br)cc1 | 12.1% (active) |
| O=C(Nc1ccc(Cl)cn1)C1COc2ccccc2O1 (stereo not drawn) | 54.7% (active) |
| CC(C)(C)OC(=O)NCCCC[C@@H](C(=O)N1CCN(C(=O)OC(C)(C)C)CC1)n1cc(CCC(=O)O)nn1 | 7.02% (inactive) |
| CC1(C)CC(CC(=O)Nc2nccs2)(c2ccccc2)CCO1 (stereo not drawn) | 604% (active) |
| COc1ccc(C(=O)c2sc3nc(C)cc(-c4cccs4)c3c2N)cc1 | 24.7% (active) |
| COc1ccc(NC(=O)NS(=O)(=O)c2ccc(C)cc2)cn1 | 7.89% (inactive) |
| Cc1nn(-c2ccccc2)c(Cl)c1C(=O)NC1CCCCC1 | 20.7% (active) |
| c1ccc(-n2ncc(-c3nn[nH]n3)n2)cc1 | 163% (active) |
| COc1ccc(OC)c(/C=C2/Sc3ccccc3C2=O)c1 | 5.85% (inactive) |
| N#CC1=C(N)Oc2cc(O)c(Cl)cc2C1c1ccccc1F (stereo not drawn) | 162% (active) |
| N=c1n(Cc2ccccc2)c2ccccc2n1CC(O)c1ccco1 (stereo not drawn) | 29.1% (active) |
| CCCN1C(=O)c2cccc3c(N4CCCCC4)ccc(c23)C1=O | 6.04% (inactive) |
| O=C(NC1CC1)c1cccc2c1C(=O)c1ccc(N3CCC(Cc4ccccc4)CC3)cc1S2(=O)=O | 0.64% (inactive) |
| CN1/C(=C\C=C(/C#N)C(=O)Nc2ccccc2F)C(C)(C)c2ccccc21 | 5.14% (inactive) |
| CSc1c(CC(=O)NCCO)n(C)c2ccccc12 | 23.2% (active) |
| CC(C)c1ccc(NS(=O)(=O)c2cccc3cccnc23)cc1 | 446% (active) |
| CCOc1cccc2c1OC1(C)CC2NC(=O)N1c1cccc(C(=O)NCc2ccccn2)c1 (stereo not drawn) | 5.07% (inactive) |
| Nc1ccc2c(O)cc(S(=O)(=O)O)cc2c1 | 16.8% (active) |
| Cc1cc([N+](=O)[O-])ccc1-c1ccc(/C=N/NC(=O)c2ccc(Br)o2)o1 | 7.92% (inactive) |
| Cc1noc(C)c1NC(=O)N(C)C[C@H]1Oc2c(NS(=O)(=O)c3cccs3)cccc2C(=O)N([C@H](C)CO)C[C@@H]1C | 4.83% (inactive) |
| CCOC(=O)CNc1ccc2c(c1)OCO2 | 15.4% (active) |
| COc1ccc(C(=O)Nc2ccccc2-c2ccccc2)cc1Cl | 11% (inactive) |
| COc1ccc(Nc2nc3ccc(C)cc3cc2C#N)c(OC)c1 | 3.9% (inactive) |

| Structure (SMILES) | activation |
| --- | --- |
| CCc1ccccc1NC(=S)NCc1cccn1C | 9.11% (inactive) |
| Cc1c(C(=O)NC2CC2)oc2ccccc12 | 7.6% (inactive) |
| CCOC(=O)c1cnc(SC)nc1Oc1cccc(NS(=O)(=O)c2ccc(Cl)cc2)c1 | 14.8% (active) |
| CC(CCc1ccc(O)cc1)NCCC(c1ccccc1)c1ccccc1 (stereo not drawn) | 48.6% (active) |
| CCN(CC)C(=O)C1CCC(CNS(=O)(=O)c2cccc3cccnc23)CC1 (stereo not drawn) | 0.91% (inactive) |
| Cc1cc(C)n2nc(SCC(=O)N(C)Cc3ccccc3)nc2n1 | -3.59% (inactive) |
| CN(C)c1ccc(/C=C/C(=O)c2ccccc2O)cc1 | 6.07% (inactive) |
| Cc1cc[n+](-c2[nH]c(=O)sc2/C=N/N=C(\[O-])c2ccccc2)cc1C | 22.1% (active) |
| COc1cc(/C=C(\C#N)c2nc3ccccc3o2)ccc1O | 3.75% (inactive) |
| OCCN1CCN(CC(O)COc2ccc(C34CC5CC(CC(C5)C3)C4)cc2)CC1 (stereo not drawn) | 90.4% (active) |
| CCC1(c2ccccc2)NC(=O)N(CC(=O)Nc2ccc(OC)nc2)C1=O (stereo not drawn) | 11% (inactive) |
| COc1ccc(N(C(=O)c2ccc(C)cc2)S(=O)(=O)c2cccs2)cc1 | 175% (active) |
| CC(=O)NC(CCS(C)(=O)=O)C(=O)Nc1cc(C)on1 (stereo not drawn) | 15.8% (active) |
| CC(=O)Nc1ccc(N=Cc2nc(-c3ccc(C)cc3)oc2O)cc1 | 33.1% (active) |
| CCN(CC)c1ccc(/C=C(/C#N)C(=O)NC(C)C)o1 | 9.75% (inactive) |
| N#CC12COC3(CCCCC3C1(C#N)C#N)OC2=N (stereo not drawn) | 2.01% (inactive) |
| COc1ccc(CN2CCC(C(=O)N3CCN(c4ccccc4F)CC3)CC2)cc1OC | 8.86% (inactive) |
| CC(C)CN(C(=O)CCCc1nc2ccccc2c(=O)[nH]1)c1c(N)n(Cc2ccccc2)c(=O)[nH]c1=O | 8.94% (inactive) |
| Cn1cc(/C=C2\SC(=S)N(NC(=O)c3cccc(Cl)c3)C2=O)c2ccccc21 | 52.1% (active) |
| O=C(Nc1ccc(S(=O)(=O)Nc2ncccn2)cc1)C1CC(=O)N(c2ccccc2)C1 (stereo not drawn) | 0.68% (inactive) |
| CCO/C=C1\N=C(c2ccc(F)cc2)OC1=O | 4.72% (inactive) |

Reference: PubChem BioAssay AID504383 (The Scripps Research Institute Molecular Screening Center, 2011)
